# Compound activity deposited in PubChem by several laboratories.
# Compounds with a hit are over-represented: about 5.9% of the library has one in this group of screens.
# Jurkat tox 60K: cytotoxic compounds reducing Jurkat cell viability; Jurkat E6.1 viability, ATP luminescence, 48 h; 56,000 tested, 1.2% active; inhibition, % at 4 µM;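 active = inhibition above the mean inhibition of all tested compounds plus 3 SD, cut at about 28% in these data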
# Lung fibro prol: blocks proliferation of human lung fibroblasts | LL 47 human lung fibroblast viability, ATP luminescence; stronger effect = lower value | viability, % at 10 µM | 85,000 tested, 1.1% active | AID 719;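 active = viability at or below 50% in the single dose screen; inactive = viability above 50%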;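 also: compound exposure lasted 72 h before the ATP readout; 100% = median luminescence of untreated cell-only wells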
#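 test system = LL 47 human lung fibroblasts | amount = 1,150 fibroblasts seeded per well | medium = 15% FBS in IMEM | times = overnight cell rest, 72 h compound treatment at 37 °C | measured by = CellTiter-Glo luminescence measuring cellular ATP | read-out = viability percentage against median untreated-cell control | benchmarks = cell-only wells, no compound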
# MT1-MMP txn act: activates MT1-MMP transcription; HT1080 MT1-MMP promoter luciferase reporter, luminescence, overnight; stronger effect = higher value; activation factor at 10 µM; 86,000 tested, 0.16% active;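 active = activation factor of at least 2 for MT1-MMP transcription at 10 µM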
# H69AR inhibit: growth inhibitors of human H69AR lung tumor cells. 85,000 tested, 6% active. H69AR lung tumor viability, ATP luminescence, 72 h; stronger effect = lower value. AID 598. viability, % at 10 µM;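 active = viability at or below 40%; inactive = viability above 40%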;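 also: multidrug resistant small cell line overexpressing MRP-1 efflux transporter; 100% = mean luminescence of untreated control wells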
# HUVEC inhibit: inhibitors of human endothelial cell proliferation; AID 648; 86,000 tested, 1.1% active; viability, % at 10 µM (by protocol); HUVEC proliferation, CellTiter-Glo luminescence, 72 h; stronger effect = lower value;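 active = viability at or below 30%; inactive = viability above 30%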;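 also: 100% = median luminescence of DMSO-only cell control wells on each plate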
# PTK2B oligo ant: blocks oligomerization of human Pyk2 in cells; Q14289; Q293 cells, Pyk2 FERM NanoBiT luminescence; stronger effect = lower value; z-score (the deposit names both 25 µM and 10 µM); 99,000 tested, 0.83% active;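 active = Z-score of -3 or lower, scaled per plate to the spread of control and sample wells; inactive = z-score above -3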;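 also: negative z-score means lost luminescence so less FERM oligomerization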
# Target sequence (Q14289 whole entry, looked up): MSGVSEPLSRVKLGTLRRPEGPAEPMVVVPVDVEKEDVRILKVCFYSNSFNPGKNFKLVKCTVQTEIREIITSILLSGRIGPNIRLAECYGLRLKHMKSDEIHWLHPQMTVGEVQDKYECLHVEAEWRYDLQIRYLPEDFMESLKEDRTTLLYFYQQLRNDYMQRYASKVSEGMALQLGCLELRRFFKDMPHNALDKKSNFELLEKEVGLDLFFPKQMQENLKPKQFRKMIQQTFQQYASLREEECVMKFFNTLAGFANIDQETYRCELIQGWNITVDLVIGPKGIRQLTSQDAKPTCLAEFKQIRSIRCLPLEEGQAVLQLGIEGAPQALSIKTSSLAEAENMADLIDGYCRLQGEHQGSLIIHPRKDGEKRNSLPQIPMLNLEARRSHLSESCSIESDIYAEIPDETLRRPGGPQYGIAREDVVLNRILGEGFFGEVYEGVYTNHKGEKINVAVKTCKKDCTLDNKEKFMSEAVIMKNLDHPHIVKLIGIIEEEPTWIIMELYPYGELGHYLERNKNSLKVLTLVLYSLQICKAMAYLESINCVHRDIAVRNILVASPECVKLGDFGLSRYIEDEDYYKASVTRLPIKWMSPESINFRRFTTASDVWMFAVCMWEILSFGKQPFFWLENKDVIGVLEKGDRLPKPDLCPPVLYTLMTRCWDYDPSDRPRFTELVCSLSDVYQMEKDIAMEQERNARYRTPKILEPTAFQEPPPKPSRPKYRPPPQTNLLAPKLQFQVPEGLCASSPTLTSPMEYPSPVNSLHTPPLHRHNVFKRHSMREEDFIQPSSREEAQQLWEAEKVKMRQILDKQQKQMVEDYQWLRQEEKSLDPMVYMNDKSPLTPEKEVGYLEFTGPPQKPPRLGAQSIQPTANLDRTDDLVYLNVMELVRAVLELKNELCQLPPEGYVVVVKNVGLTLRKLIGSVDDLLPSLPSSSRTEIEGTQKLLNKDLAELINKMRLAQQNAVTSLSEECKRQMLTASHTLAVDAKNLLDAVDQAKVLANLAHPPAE
# * marks the source's active call; other numbers are inactive results; . = no result given.
SMILES,Jurkat tox 60K,Lung fibro prol,MT1-MMP txn act,H69AR inhibit,HUVEC inhibit,PTK2B oligo ant
Cc1ccc2nc(NCC(=O)O)nc(-c3ccccc3)c2c1,.,.,.,.,.,0.2
CC(C)Oc1ccc(/C=N/NC(=O)C(CSCc2ccccc2)NC(=O)c2ccc([N+](=O)[O-])cc2)cc1 (centres undefined),.,66,1.1,28*,67,0.64
COc1ccc(-c2nc(C(N)=O)c3[nH]c(=O)n(-c4ccccc4OC)c3n2)c(OC)c1,0,90,1.3,31*,86,.
CCC(c1nnnn1CCc1ccccc1)N(Cc1ccco1)Cc1cc2c(C)ccc(C)c2[nH]c1=O (centres undefined),-11,87,1,24*,78,1.4
CCOc1ccc2[nH]c(=O)c(CN(Cc3ccco3)C(=O)c3cccc(F)c3)cc2c1,11,89,1.1,78,86,0.06
COc1cc2ccccc2cc1C(=O)Nc1ccc(N2CCN(C)CC2)cc1,-1,72,1.6,7.1*,9.0*,-0.22
Cc1cc(OC(C)C(=O)N/N=C/CC(C)c2ccccc2)ccc1Cl (centres undefined),.,.,.,.,.,3.6
CCCCOc1ccc(C(=O)NC)cc1,6,100,1.2,96,101,0.12
Cn1c(=O)c2c(SCc3cccc(C(F)(F)F)c3)nc(-c3ccco3)nc2n(C)c1=O,2,48*,1,101,20*,0.6
CCCCC(=O)NC1(C(F)(F)F)C(=O)N(CC(C)C)C2=C1C(=O)CC(C)(C)C2 (centres undefined),.,.,.,.,.,-0.29
O=C(c1ccncc1)N(Cc1cc2ccccc2[nH]c1=O)C1CCCCC1,47*,90,0.5,75,66,-1
COc1ccccc1NC(=O)c1cc(Cl)ccc1NC(=O)c1ccco1,.,85,1.1,43,77,-2.2
CCOC(=O)N1CCC(NS(=O)(=O)c2cc(Br)cnc2N)CC1,2,97,1.2,103,98,-0.01
C/C=C/COC(=O)c1[nH]c2c(c1C)C(=O)CC(c1ccco1)C2 (centres undefined),99*,53,0.3,29*,42,.
Cc1ccc(S(=O)(=O)N2CCN(C3CC(=O)N(CCc4ccccc4)C3=O)CC2)cc1C (centres undefined),.,100,1,97,89,0
O=C1c2cccc3c(Nc4ccccc4Cl)c([N+](=O)[O-])cc(c23)C(=O)N1CCO,.,.,.,.,.,-1.5
CCN(CC)C(=O)Cn1c(=O)n(-c2ccccc2)c(=O)n1CC(=O)N(CC)CC,0,98,1.1,91,101,0.07
Cc1cc(C)nc(Nc2n[nH]c(COc3ccc(Cl)cc3)n2)n1,3,104,1,83,93,1.4
Cc1sc2nc(SCC(=O)c3cccs3)n(Cc3ccco3)c(=O)c2c1C,-7,84,0.9,59,24*,-0.4
CS(=O)(=O)N(CC(O)Cn1c2ccccc2c2ccccc21)c1ccccc1 (centres undefined),-2,89,1.1,30*,81,-1
Cc1sc2nc3c(C(=O)N4CCN(c5ncccn5)CC4)cccn3c(=O)c2c1C,.,85,1.1,95,93,.
O=C1CSC(c2cn(-c3ccccc3)nc2-c2cc3ccccc3oc2=O)N1Cc1ccccc1 (centres undefined),.,100,1,24*,77,-2.4
Cc1csc2ncc(C(=O)Nc3ccccc3Cl)c(=O)n12,4,82,1.7,29*,64,.
COc1cc(C2C3=C(Nc4ncnn42)c2ccccc2CC3)cc(OC)c1OC (centres undefined),98*,50,0.5,29*,54,0.81
CON(c1nc(Cl)nc(N(C)C)n1)S(=O)(=O)c1ccccc1Cl,.,91,1,22*,90,-0.28
CCOC(=O)c1c(C)oc2c(F)c(F)c(F)c(F)c2c1=O,-8,59,0.1,.,8.7*,-0.22
CCCN1C(=O)C(O)(C2CC(=O)CC(C)(C)O2)c2ccccc21 (centres undefined),4,76,1,23*,88,0.7
CCCCn1c(SCC(=O)N2c3ccccc3CCc3ccccc32)nc2c1c(=O)n(C)c(=O)n2C,.,90,1.2,99,84,-0.67
COC(=O)[C@@]1(Cc2ccc(OC)cc2)[C@H]2c3cc(C(=O)N4CCCC4)n(CCc4ccc(O)c(OC)c4)c3C[C@H]2CN1C(=O)c1ccccc1,.,.,1.1,.,.,.
CCOc1cc(-c2c(C#N)c(N)nc3c2CCCC3)ccc1O,2,104,1.1,70,102,-1.9
